RGS4 act: RGS4 potentiation or activation; HEK293 M3R/inducible RGS4, carbachol calcium flux Fluo4; active compounds read low; B-score at 10 µM; actives 0.92% (n = 310,000);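 active = B-score of the integrated calcium signal more than 4 SD below the library mean, with starting fluorescence not abnormally high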;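 also: negative B-score means reduced calcium response which marks RGS4 activation or potentiation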
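Detection: kinetic calcium fluorescence imaging with Fluo4-AM dye, 2 µM / Material: HEK293 cells with stable M3R and inducible RGS4 / Schedule: recording 10 s baseline at 1 Hz, 100 s post-agonist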
RGS4 block: inhibitors of human RGS4; P49798; HEK293 M3R/RGS4 inducible, Fluo-4 calcium flux; active compounds read high; triggered by carbachol at its EC20; B-score at 10 µM; actives 0.45% (n = 310,000); AID 463165;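 active = B-score, a plate-corrected calcium signal, over three deviations above library mean, with baseline fluorescence within five deviations of library mean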;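 also: RGS4 expression induced by doxycycline in cells with stable M3 receptor; B-score is computed from the integrated fluorescence ratio over baseline after carbachol; higher B-score means a larger calcium signal and so more RGS4 inhibition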
Target sequence (P49798 whole entry, looked up): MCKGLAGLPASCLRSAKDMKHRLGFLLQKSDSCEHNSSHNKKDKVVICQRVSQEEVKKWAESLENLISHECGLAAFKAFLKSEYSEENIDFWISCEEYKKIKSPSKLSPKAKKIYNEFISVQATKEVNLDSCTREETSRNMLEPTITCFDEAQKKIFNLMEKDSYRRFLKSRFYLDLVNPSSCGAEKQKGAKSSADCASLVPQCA
MrgX1 ag: activates human MrgX1 receptor signaling; actives 0.44% (n = 310,000); Q96LB2; MrgX1-HEK293 cells, Fluo-4 calcium fluorescence, agonist mode; active compounds read high; B-score at 10 µM;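 active = calcium response B-score plate-corrected fluorescence ratio at least 3 library SD, with starting fluorescence B-score inside 5 SD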
Target sequence (Q96LB2 whole entry, looked up): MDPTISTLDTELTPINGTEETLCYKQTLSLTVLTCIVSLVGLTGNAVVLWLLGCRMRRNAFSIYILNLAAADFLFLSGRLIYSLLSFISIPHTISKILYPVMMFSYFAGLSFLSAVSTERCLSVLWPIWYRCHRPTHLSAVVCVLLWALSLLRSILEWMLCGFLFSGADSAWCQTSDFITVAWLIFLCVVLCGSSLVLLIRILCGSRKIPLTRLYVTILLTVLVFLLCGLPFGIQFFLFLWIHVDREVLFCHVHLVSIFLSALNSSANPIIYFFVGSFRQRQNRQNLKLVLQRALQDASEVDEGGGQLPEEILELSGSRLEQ
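System: HEK293 cells stably expressing human MrgX1 receptor; Dosing: test compound in the initial addition of three; Schedule: overnight plating, then 30 min 37 °C plus 30 min room-temperature dye loading; Detection: kinetic calcium dye fluorescence, Fluo-4 NW; Controls: per-plate positive and negative controls for Z′ factor.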
MrgX1 antag: human MrgX1 receptor antagonism, primary screen | MRGX1-HEK293 calcium flux, Fluo-4, BAM8-22 antagonism; active compounds read low | B-score at 10 µM | actives 1.3% (n = 310,000) | AID 588676;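 active = calcium-response B-score plate-corrected more than 3 library SD below zero, starting fluorescence within 5 deviations, no agonist response on first addition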;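 also: peak minus trough fluorescence over baseline after final BAM8-22 challenge near maximal dose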
MrgX1 PAM: allosterically activates human MrgX1 receptor signaling. Q96LB2. MrgX1-HEK293, Fluo-4 calcium flux, FDSS; active compounds read high. B-score at 10 µM. actives 0.63% (n = 310,000);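 active = plate-corrected calcium response at least 3 library SD above typical, normal starting fluorescence, not activating the receptor alone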;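 also: compound read alongside a low EC10 to EC30 dose of BAM8-22 agonist; peak minus trough fluorescence over baseline measured at the second addition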
RGS4 inh valid: validation of RGS4 inhibitors. shares compounds with RGS4 block. calcium response, % at 10 µM. AID 492999. HEK293 M3R/RGS4, carbachol calcium Fluo-4 fluorescence; carbachol added at its EC20; 0 = buffer wells, 100 = carbachol control. actives 65% (n = 1,700);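 active = duplicate-averaged calcium response above the buffer-only control mean plus 5 SD of those controls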;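 also: integrated fluorescence ratio F max minus min over baseline F0; higher response in RGS4-induced cells means RGS4 inhibition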
RGS4 uninduced: counter-screen for RGS4 inhibitors: effect in non-induced cells | shares compounds with RGS4 block | HEK293 M3R non-induced, carbachol calcium Fluo-4; submaximal (EC20) carbachol stimulus; buffer wells 0%, carbachol control wells 100% | activity (percent), % at 10 µM | actives 20% (n = 1,900) | AID 493000; call rule not given here;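 also: RGS4 induction absent so cells express M3R without RGS4; higher means more calcium signal and flags a non-specific hit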
M3R basal Ca ctr: signal in non-induced cells without carbachol, RGS4 inhibitor counter-screen. shares compounds with RGS4 block. HEK293 M3R/RGS4 non-induced, Fluo-4 calcium, no carbachol; normalised: buffer wells 0%, carbachol wells 100%. calcium response (agonist-mode artifact), % at 10 µM. actives 22% (n = 1,900);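 active = duplicate-averaged calcium rise in uninduced cells above buffer wells' mean plus 5 SD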
MrgX1 ag reconf: reconfirmed activator of human MrgX1 receptor signaling | shares compounds with MrgX1 ag | MrgX1-HEK293, Fluo-4 calcium fluorescence, FDSS | activation, % at 10 µM | actives 78% (n = 600) | AID 602412;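 active = calcium signal rise, corrected for plate position, at least 3 library SD high, with starting brightness within 5 such deviations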
MrgX1 allo conf: reconfirmed allosteric activator of human MrgX1 receptor. actives 13% (n = 1,200). MrgX1-HEK293, Fluo-4 calcium fluorescence, FDSS. shares compounds with MrgX1 PAM. activation (ratio percentage), % at 10 µM. AID 602413;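 active = ratio at least 3 SD above the weak peptide control, stable starting fluorescence, no direct agonism earlier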;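 also: compound followed by low BAM8-22 agonist challenge near EC20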
MrgX1 ant reconf: human MrgX1 receptor antagonism, re-confirmation screen; actives 19% (n = 2,300); remaining BAM8-22 calcium response % of control (active compounds read low), % at 10 µM; MrgX1-HEK293, BAM8-22 calcium flux, Fluo-4; active compounds read low; AID 602420; shares compounds with MrgX1 antag;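 active = remaining agonist calcium response no higher than 100% minus 3 SD of agonist-only control wells, with starting fluorescence near control levels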;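 also: agonist BAM8-22 given at a near maximal EC90 to ECmax level; peak minus minimum fluorescence divided by baseline after agonist addition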
HEK293 Ca flux: activity in parental HEK293 cells lacking MrgX1; shares compounds with MrgX1 antag; Fluo-4 calcium fluorescence, FDSS; fluorescence ratio F(max-min)/F0 at 10 µM; actives 2% (n = 4,000); AID 624111;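 active = duplicate-averaged calcium fluorescence ratio at least three times the standard deviation of buffer wells, a nonspecific response in parental cells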
HEK293 Ca counter: activity in parental HEK293 cells without MrgX1. shares compounds with MrgX1 antag. parental HEK293 calcium flux, Fluo-4 fluorescence ratio; active compounds read high. fluorescence ratio F(max-min)/F0 at 10 µM. actives 0.4% (n = 4,000). AID 624114;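 active = calcium fluorescence ratio, averaged over duplicates, at least 3 SD of the buffer-well ratio, meaning a nonspecific response in receptor-free cells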;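 also: untransfected parental HEK293 lacking MrgX1 used as counterscreen for MrgX1 allosteric activators; fluorescence change taken during the second addition on a kinetic imager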
HEK293 Ca cntr2: MrgX1 activator counter-screen hit in parental HEK293 cells | Fluo-4 calcium fluorescence (FDSS); active compounds read high | shares compounds with MrgX1 antag | actives 8.7% (n = 4,000) | AID 624115 | fluorescence ratio F(max-min)/F0 at 10 µM;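 active = calcium fluorescence ratio at least three times the spread of buffer wells, meaning a non-specific response in parental cells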
The depositor's hits bear a star; i = inactive; . = no result given. In the library only some 3.5% were active in any assay of this set; here they are far more common.

SMILES | RGS4 act | RGS4 block | MrgX1 ag | MrgX1 antag | MrgX1 PAM | RGS4 inh valid | RGS4 uninduced | M3R basal Ca ctr | others
O=C(NCc1ccccc1)c1cccc(COc2ccc(Cl)cc2)c1 | i | i | i | i | i | . | . | .
C/C=C/c1ccc(OCC(=O)OCc2csc(Nc3ccc(C)cc3)n2)c(OC)c1 | i | i | i | i | i | . | . | .
O=C(O)CC(Cc1ccccc1)(C(=O)O)c1ccccc1 (stereo not drawn) | i | i | i | i | i | . | . | .
CCN(CC)S(=O)(=O)c1ccc(OC)c(NC(=O)CSc2cc(C)ccc2C)c1 | i | i | i | i | i | . | . | .
O=[N+]([O-])c1c(Nc2ccccn2)cc(Cl)c2nonc12 | i | 10.4* | i | -4.73* | i | 54.5%* | i | 8.0%*
CC(=O)Nc1ccc(Nc2cc(C)nc3c(-c4ccc(Cl)cc4)c(C)nn23)cc1 | i | i | i | i | i | . | i | i
Cc1ccc(NC(=O)CSC(N)=O)cc1Cl | i | 6.07* | i | -4.95* | i | 12.0%* | i | i | MrgX1 ant reconf=85.5%*;HEK293 Ca flux=i;HEK293 Ca counter=i;HEK293 Ca cntr2=i
CCCCC1=CC2=C(c3ccco3)C(=O)C(C)(OC(=O)c3ccc(OC)cc3)C(=O)C2=CN1c1ccccc1 (stereo not drawn) | i | i | i | i | i | . | i | i
Cc1ccc(N(CC(=O)N=Nc2c(O)[nH]c3ccccc23)S(C)(=O)=O)c(C)c1 | i | i | i | i | i | i | i | i
COc1ccc(NC(=O)C(=O)NCc2ccncc2)c(OC)c1 | i | i | i | i | i | i | i | i
O=C1C(Cl)=C(NS(=O)(=O)c2ccc([N+](=O)[O-])cc2)C(=O)c2ccccc21 | i | 8.48* | i | i | 21.2* | 42.5%* | i | i | MrgX1 allo conf=14.3%*;HEK293 Ca flux=i;HEK293 Ca counter=i;HEK293 Ca cntr2=i
CCOC(=O)[C@H]1[C@H]2COc3cc(OC)ccc3[C@@H]2N2C(=O)N(c3ccc(Cl)cc3)C(=O)[C@@]12C | i | i | i | i | i | i | i | i
O=C(Nc1nc2ccc(SC(F)F)cc2s1)c1ccc(NS(=O)(=O)c2ccc(F)c(F)c2)cc1 | i | i | i | i | i | . | . | .
Cc1ccc(C(=O)Nc2nc(-c3ccccc3)c(-c3ccccc3)o2)cc1 | i | i | i | i | i | . | . | .
Cc1ccc(C(=O)OCC(=O)Nc2sc3c(c2C#N)CCCCC3)cc1NC(=O)c1ccco1 | i | i | i | i | i | . | . | .
COc1ccc(C2=Nn3c(nnc3-c3ccncc3)SC2)cc1OC | i | 5.15* | i | i | 8.17* | 9.0%* | i | i | MrgX1 allo conf=i;HEK293 Ca flux=i;HEK293 Ca counter=i;HEK293 Ca cntr2=i
Cc1ncc(CO)c2c1Oc1nc(-c3ccccc3F)nc(SCC(=O)N(C)c3ccccc3)c1C2 | i | i | i | i | i | . | . | .
O=C(/C=C/c1cccnc1)c1cc(F)ccc1O | i | 4.99* | i | i | i | 22.0%* | 72.0%* | i
O=c1[nH]c(NNC(=S)NC2CCCCC2)nc2c1C1(CCCC1)Cc1ccccc1-2 | i | 12.1* | i | i | i | 7.5%* | i | i
CC1=NN(c2ccc(F)cc2)C(=O)C1C(c1cccc(O)c1)c1c(C)[nH]n(-c2ccc(F)cc2)c1=O (stereo not drawn) | i | 9.66* | i | i | i | 13.0%* | i | i
CCN(CC)c1ccc(Nc2cc3n(c(=O)n2)CCc2cc(OC)c(OC)cc2-3)cc1 | i | i | i | -11.1* | i | . | 49.5%* | i | MrgX1 ant reconf=i;HEK293 Ca flux=i;HEK293 Ca counter=i;HEK293 Ca cntr2=i
O=C(c1cc2n(n1)C(C(F)(F)F)CC(c1ccco1)N2)N1CCc2ccccc2C1 (stereo not drawn) | i | 5.16* | i | i | i | 8.0%* | i | 28.0%*
Nc1nnc(SCC(=O)c2ccccc2)s1 | i | i | i | i | i | . | . | .
Cc1cc(C2(c3ccc(O)c(C)c3)C(=O)N(C)c3ccc(Br)cc32)ccc1O | i | 12.8* | i | i | i | 28.0%* | i | i
CC(=O)NCc1ccc(C(=O)CCl)cc1 | i | 6.69* | 34.7* | i | i | 40.0%* | i | 9.5%* | MrgX1 ag reconf=196.7%*;HEK293 Ca flux=i;HEK293 Ca counter=i;HEK293 Ca cntr2=i
COc1cc(C2(c3ccc(O)c(OC)c3)C(=O)Nc3c(C)cc(Br)cc32)ccc1O | i | 11.5* | i | -4.6* | i | 43.0%* | i | 25.0%* | MrgX1 ant reconf=83.1%*;HEK293 Ca flux=i;HEK293 Ca counter=i;HEK293 Ca cntr2=i
COc1cc(C2c3c(-c4cc(Cl)c(C)cc4O)n[nH]c3C(=O)N2Cc2cccnc2)ccc1O (stereo not drawn) | i | i | i | i | i | . | i | i
COc1ccc(C2C(C#N)=C(N)Oc3cc(O)ccc32)cc1Cl (stereo not drawn) | i | 6.75* | 48.9* | i | i | 20.0%* | 43.0%* | 40.0%* | MrgX1 ag reconf=i;HEK293 Ca flux=i;HEK293 Ca counter=i;HEK293 Ca cntr2=i
c1ccc(Nc2nc(N3CCCC3)nc(N3CCOCC3)n2)cc1 | i | i | i | i | i | i | i | i
CCCOc1ccc(C(=O)N/N=C/c2c[nH]c3ccc(Br)cc23)cc1 | i | i | i | i | i | . | . | .

Screens: PubChem BioAssay, Johns Hopkins Ion Channel Center
